Converted amounts (≈) assume the structure as drawn.
What was measured:
Type in all cases: functional
[1] = system: Escherichia coli; experiment: Antibacterial activity against Escherichia coli MTCC 739 by serial dilution method; set-up: -logMIC: scale not given here; conditions: for MIC: Escherichia coli, MTCC 739, read-out: MIC
Procedure, shortened: (§1)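 Tube serial dilution in 1 ml sterile double strength nutrient broth I.P., test range […] per ml. Inoculum: […] of a saline suspension at 10⁵ cfu/ml from a fresh 24-h culture, grown in double strength nutrient broth at 37 ± 1 °C. […] Exact MIC refined by further dilution of the stock.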

[2] = system: Aspergillus niger; experiment: Antifungal activity against Aspergillus niger MTCC 2425 by serial dilution method; set-up: -logMIC: scale not given here; conditions: for MIC: Aspergillus niger, MTCC 2425, read-out: MIC
[3] = system: Staphylococcus aureus; experiment: Antibacterial activity against Staphylococcus aureus MTCC 1430 by serial dilution method; set-up: -logMIC: scale not given here; conditions: for MIC: Staphylococcus aureus, MTCC 1430, read-out: MIC; procedure, shortened: as §1
[4] = system: Candida albicans; experiment: Antifungal activity against Candida albicans MTCC 227 by serial dilution method; set-up: -logMIC: unit not given here; conditions: for MIC: Candida albicans, MTCC 227, read-out: MIC
[5] = system: Bacillus subtilis; experiment: Antibacterial activity against Bacillus subtilis MTCC 2423 by serial dilution method; set-up: -logMIC: unit not given here; conditions: for MIC: Bacillus subtilis, MTCC 2423, read-out: MIC; procedure, shortened: as §1

SMILES | -logMIC [1] | MIC [1] | -logMIC [2] | MIC [2] | -logMIC [3] | MIC [3] | -logMIC [4] | MIC [4] | -logMIC [5] | MIC [5]
COc1ccc(C(=O)Nc2ccc([N+](=O)[O-])cc2)cc1OC | 1.16 | 21 µg/mL (≈ 69.5 µM) | 1.35 | 13 µg/mL (≈ 43 µM) | 1.25 | 17 µg/mL (≈ 56.2 µM) | 1.32 | 14 µg/mL (≈ 46.3 µM) | 1.41 | 11.5 µg/mL (≈ 38 µM)
COc1ccccc1NC(=O)c1ccc(OC)c(OC)c1 | 1.23 | 17 µg/mL (≈ 59.2 µM) | 1.32 | 14 µg/mL (≈ 48.7 µM) | 1.23 | 17 µg/mL (≈ 59.2 µM) | 1.29 | 15 µg/mL (≈ 52.2 µM) | 1.34 | 13 µg/mL (≈ 45.2 µM)
COc1ccc(C(=O)Nc2cccc(C)c2)cc1OC | 1.2 | 17 µg/mL (≈ 62.7 µM) | 1.35 | 12.5 µg/mL (≈ 46.1 µM) | 1.2 | 17 µg/mL (≈ 62.7 µM) | 1.42 | 10 µg/mL (≈ 36.9 µM) | 1.31 | 13 µg/mL (≈ 47.9 µM)
COc1ccc(C(=O)Nc2ccc(C)cc2)cc1OC | 1.2 | 17 µg/mL (≈ 62.7 µM) | 1.35 | 12.5 µg/mL (≈ 46.1 µM) | 1.15 | 18.5 µg/mL (≈ 68.2 µM) | 1.32 | 13 µg/mL (≈ 47.9 µM) | 1.31 | 13 µg/mL (≈ 47.9 µM)
COc1ccc(NC(=O)c2ccc(OC)c(OC)c2)cc1 | 1.18 | 19 µg/mL (≈ 66.1 µM) | 1.4 | 11.5 µg/mL (≈ 40 µM) | 1.2 | 18 µg/mL (≈ 62.6 µM) | 1.36 | 12.5 µg/mL (≈ 43.5 µM) | 1.38 | 12 µg/mL (≈ 41.8 µM)
COc1ccc(C(=O)Nc2cccc([N+](=O)[O-])c2)cc1OC | 1.36 | 13 µg/mL (≈ 43 µM) | 1.36 | 13 µg/mL (≈ 43 µM) | 1.22 | 18 µg/mL (≈ 59.5 µM) | 1.27 | 16 µg/mL (≈ 52.9 µM) | 1.46 | 10.5 µg/mL (≈ 34.7 µM)
COc1ccc(C(=O)Nc2ccc(Br)cc2)cc1OC | 1.25 | 19 µg/mL (≈ 56.5 µM) | 1.44 | 12.5 µg/mL (≈ 37.2 µM) | 1.25 | 19 µg/mL (≈ 56.5 µM) | 1.34 | 15 µg/mL (≈ 44.6 µM) | 1.4 | 13 µg/mL (≈ 38.7 µM)
COc1ccc(C(=O)Nc2cccc(O)c2)cc1OC | 1.16 | 19 µg/mL (≈ 69.5 µM) | 1.36 | 12 µg/mL (≈ 43.9 µM) | 1.2 | 17 µg/mL (≈ 62.2 µM) | 1.36 | 12 µg/mL (≈ 43.9 µM) | 1.26 | 15 µg/mL (≈ 54.9 µM)
COC(=O)c1ccc(OC)c(OC)c1 [VERATRIC ACID METHYL ESTER] | 1.04 | 18 µg/mL (≈ 91.7 µM) | 1.15 | 14 µg/mL (≈ 71.4 µM) | 1.04 | 18 µg/mL (≈ 91.7 µM) | 1.2 | 12 µg/mL (≈ 61.2 µM) | 1.2 | 12 µg/mL (≈ 61.2 µM)
COc1ccc(C(=O)O)cc1OC [VERATRIC ACID] | 1.06 | 16 µg/mL (≈ 87.8 µM) | 1.11 | 14 µg/mL (≈ 76.8 µM) | 1.01 | 18 µg/mL (≈ 98.8 µM) | 1.22 | 11 µg/mL (≈ 60.4 µM) | 1.31 | 9 µg/mL (≈ 49.4 µM)
